Consider seven compounds from ChEMBL document CHEMBL3585252, “Selaginellin and biflavonoids as protein tyrosine phosphatase 1B inhibitors from Selaginella tamariscina and their glucose uptake stimulatory effects” (Bioorg Med Chem, 2015).

Series [1] addresses T1, Tyrosine-protein phosphatase non-receptor type 1 (Mus musculus) (UniProt P35821).
T1 sequence (whole entry): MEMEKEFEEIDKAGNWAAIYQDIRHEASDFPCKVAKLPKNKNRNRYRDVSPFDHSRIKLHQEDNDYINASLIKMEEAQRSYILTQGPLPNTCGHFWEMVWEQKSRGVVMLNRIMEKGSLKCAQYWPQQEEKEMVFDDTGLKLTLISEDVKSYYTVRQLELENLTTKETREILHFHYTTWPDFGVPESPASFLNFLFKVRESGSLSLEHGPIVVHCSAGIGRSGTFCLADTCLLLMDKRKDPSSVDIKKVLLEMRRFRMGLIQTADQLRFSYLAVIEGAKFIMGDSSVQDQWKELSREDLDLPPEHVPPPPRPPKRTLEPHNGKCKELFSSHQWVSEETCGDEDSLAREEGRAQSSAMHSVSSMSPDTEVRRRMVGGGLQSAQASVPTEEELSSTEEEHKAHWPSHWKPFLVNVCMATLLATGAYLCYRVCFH
In words: Inhibition of PTP1B in mouse 3T3L1 cells assessed as stimulation of 2-NBDG uptake preincubated for 24 hrs followed by 2-NBDG addition measured after 30 mins by fluorescence reader analysis. Type of series: cell-based. As to conditions: 3T3-L1. Put shortly: (§1)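 3T3-L1 preadipocytes were grown to confluence and differentiated for 8 days (days 0–8). Mature adipocytes were treated with compound at 5 and 10 µM, or with insulin at 100 nM; DMSO was the vehicle control. 2-NBDG was then added for 30 min. Uptake is expressed as fold induction over the DMSO control.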

Series [2] has as its target T1, Tyrosine-protein phosphatase non-receptor type 1 (Mus musculus). The experiment in a line: Inhibition of PTP1B in mouse 3T3L1 cells assessed as stimulation of 2-NBDG uptake at 10 uM preincubated for 24 hrs followed by 2-NBDG addition measured after 30 mins by fluorescence reader analysis relative to control. As to conditions: 3T3-L1. Type of series: cell-based. Put shortly: as §1

The nature of series [3]: Cytotoxicity against mouse 3T3L1 cells assessed as inhibition of cell viability at 5 to 10 uM after 48 hrs by MTT assay. As to conditions: 3t3-l1, 48 h. Type of series: cell-based. Put shortly: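 Differentiated 3T3-L1 adipocytes were exposed to compound at 5 and 10 µM without 2-NBDG. Viability was read by MTT assay.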
A general note: Tetrazolium dyes change colour on reduction, which living cells bring about.

For series [4], the target named is T2, Tyrosine-protein phosphatase non-receptor type 1 (Homo sapiens) (UniProt P18031).
T2 sequence (whole entry): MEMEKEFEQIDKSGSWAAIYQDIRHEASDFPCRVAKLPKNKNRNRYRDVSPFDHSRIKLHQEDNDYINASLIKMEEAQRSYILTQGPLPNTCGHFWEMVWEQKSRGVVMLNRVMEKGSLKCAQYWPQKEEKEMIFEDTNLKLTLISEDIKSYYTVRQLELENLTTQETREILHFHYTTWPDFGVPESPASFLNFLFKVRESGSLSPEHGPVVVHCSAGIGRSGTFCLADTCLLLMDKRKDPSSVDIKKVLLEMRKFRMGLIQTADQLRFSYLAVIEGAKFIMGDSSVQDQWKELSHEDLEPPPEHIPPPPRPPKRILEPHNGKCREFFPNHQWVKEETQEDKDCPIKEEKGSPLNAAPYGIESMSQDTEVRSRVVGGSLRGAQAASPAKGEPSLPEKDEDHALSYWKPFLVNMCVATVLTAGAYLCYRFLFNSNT
In words: (§2) Inhibition of human recombinant PTP1B using p-NPP as substrate preincubated for 10 mins followed by substrate addition measured after 20 mins by microplate reader analysis. The procedure, abridged: (§3)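 Enzyme inhibition was tested at graded concentrations. IC50 was obtained by regression analysis and reported as mean ± SD of three replicates.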

The target in series [5] is T3, Tyrosine-protein phosphatase non-receptor type 1 (Homo sapiens, UniProt P18031).
T3 sequence (P18031 whole entry): T2 sequence (whole entry)
The series is described as §2. Put shortly: as §3

Series [6] has as its target T3, Tyrosine-protein phosphatase non-receptor type 1. The experiment in a line: Mixed-competitive inhibition of human recombinant PTP1B using p-NPP as substrate preincubated for 10 mins followed by substrate addition measured after 20 mins by Lineweaver-Burk/Dixon plot analysis. Put shortly: (§4)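 Kinetic mode and Ki came from Lineweaver–Burk and Dixon plots of initial velocity at several substrate and inhibitor concentrations. Ki was read as the negative x-axis value where three Dixon lines intersect. Data are the mean reciprocal initial velocity, n = 3 replicates per substrate concentration.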

The target is the same in series [7]. The experiment in a line: Uncompetitive inhibition of human recombinant PTP1B using p-NPP as substrate preincubated for 10 mins followed by substrate addition measured after 20 mins by Lineweaver-Burk/Dixon plot analysis. The procedure, abridged: as §4
For series [8] the target is unchanged. The experiment in a line: Competitive inhibition of human recombinant PTP1B using p-NPP as substrate preincubated for 10 mins followed by substrate addition measured after 20 mins by Lineweaver-Burk/Dixon plot analysis. The procedure, abridged:
as §4

For orientation: IC50 means the midpoint of a concentration-inhibition curve. For orientation: Ki means the dissociation constant of the complex between target and ligand, obtained from inhibition or displacement. As for `O=C(O)c1c(-c2ccc(O)cc2)ccc(CO)c1C#Cc1ccc(O)cc1`, the inhibition entry in series [1] and in series [4] was “Dose-dependent effect” each time. Besides, in series [2], the fold change (FC) is 1.24. Also, the Activity result in series [3] was “Non-toxic”. Further, the IC50 in series [5] amounted to 13.2 µM. Moreover, the Ki in series [6] is 14.5 µM.
On to `O=C1C[C@@H](c2cc(-c3c(O)ccc4c(=O)cc(-c5ccc(O)cc5)oc34)c(O)cc2O)Oc2cc(O)cc(O)c21`, for which the inhibition entry in series [1] and in series [4] was “Dose-dependent effect” in each case. In series [3], the Activity entry was “Non-toxic”. In addition, the IC50 in series [5] worked out at 9.8 µM. Also, the Ki in series [7] stood at 10.4 µM.
As for `O=c1c(-c2c(O)cc(O)c3c(=O)cc(-c4ccc(O)cc4)oc23)c(-c2ccc(O)cc2)oc2cc(O)cc(O)c12`, the inhibition result in series [1] and in series [4] was “Dose-dependent effect” throughout. The fold change (FC) in series [2] came to 1.44. The Activity result in series [3] is on record as “Non-toxic”. The IC50 in series [5] came to 4.5 µM. Further, in series [6], the Ki came out at 4.6 µM.
`O=c1cc(-c2ccc(O)c(-c3c(O)cc(O)c4c(=O)cc(-c5ccc(O)cc5)oc34)c2)oc2cc(O)cc(O)c12` [AMENTOFLAVONE]: the inhibition entry in series [1] and in series [4] was “Dose-dependent effect” throughout. For the same compound, the Activity result in series [3] is recorded as “Non-toxic”. Moreover, the IC50 in series [5] came out at 7.4 µM. Also, in series [6], the Ki amounted to 7.8 µM.
On to `O=c1cc(-c2ccc(O)cc2)oc2c(-c3c(O)cc(O)c4c(=O)cc(-c5ccc(O)cc5)oc34)c(O)cc(O)c12` [CUPRESSUFLAVONE], for which the inhibition result in series [1] and in series [4] was “Dose-dependent effect” in each case. The Activity entry in series [3] is given as “Non-toxic”. Also, in series [5], the IC50 came out at 9.6 µM. In series [8], the Ki stood at 10.7 µM.
Regarding `O=c1cc(-c2ccc(O)c(-c3c(O)cc4oc(-c5ccc(O)cc5)cc(=O)c4c3O)c2)oc2cc(O)cc(O)c12` [ROBUSTAFLAVONE], the inhibition result in series [1] and in series [4] was “Dose-dependent effect” each time. Also, the Activity result in series [3] is “Non-toxic”. In addition, the concentration for half-maximal inhibition (IC50) in series [5] was found to be 6.2 µM. Further, the Ki in series [6] came out at 6.8 µM.
`O=c1cc(-c2ccc(O)c(-c3c(-c4ccc(O)cc4)oc4cc(O)cc(O)c4c3=O)c2)oc2cc(O)cc(O)c12` [TAIWANIAFLAVONE]: the inhibition entry in series [1] and in series [4] was “Dose-dependent effect” in each case. Further, the fold change (FC) in series [2] was found to be 1.47. Further, in series [3], the Activity entry is “Non-toxic”. In series [5], the IC50 is 5.4 µM. For the same compound, the inhibitory constant (Ki) in series [6] came to 4.5 µM.
